Publication PMC9291915 (British Journal of Clinical Pharmacology, 2021)

Key:
CYP3A4 = CYP3A4 (Homo sapiens, UniProt P08684); experiment: Cytochrome P450 inhibition; format: in vitro ADME
Summary of the method: (§1)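 Human liver microsomes (0.25 mg/mL final) were pre-incubated with the test compound at six concentrations (40 to 10 000, in water) for 30 min without or with NADPH, or with 0 min pre-incubation. Probe substrate and NADPH (1 mM) were then added (final DMSO 0.05%) and incubated 5 min at 37 °C. Isoform-specific time-dependent inhibitors served as positive controls. IC50 per condition was derived from the decrease in metabolite formation versus vehicle control.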

CYP2C19 = CYP2C19 (Homo sapiens, UniProt P33261); experiment: Cytochrome P450 inhibition; format: in vitro ADME
Sequence of CYP2C19 (P33261 whole entry): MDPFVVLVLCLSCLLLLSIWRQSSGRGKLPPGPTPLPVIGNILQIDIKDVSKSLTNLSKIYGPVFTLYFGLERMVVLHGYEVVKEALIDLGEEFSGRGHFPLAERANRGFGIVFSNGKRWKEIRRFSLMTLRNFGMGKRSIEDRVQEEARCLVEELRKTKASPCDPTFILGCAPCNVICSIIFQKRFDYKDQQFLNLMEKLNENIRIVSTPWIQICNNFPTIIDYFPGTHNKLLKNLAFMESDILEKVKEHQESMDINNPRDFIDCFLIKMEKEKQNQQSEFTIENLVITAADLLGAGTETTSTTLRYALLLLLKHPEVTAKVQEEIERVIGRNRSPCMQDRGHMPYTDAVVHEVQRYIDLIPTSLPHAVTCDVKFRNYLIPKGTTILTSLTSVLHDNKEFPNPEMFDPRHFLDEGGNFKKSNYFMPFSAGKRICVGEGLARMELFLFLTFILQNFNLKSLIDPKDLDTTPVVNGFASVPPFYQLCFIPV
Summary of the method: as §1

CYP1A2 = target: T1, CYP1A2 (Homo sapiens, UniProt P05177); experiment: Cytochrome P450 inhibition; format: in vitro ADME; details: substrate phenacetin; any pre-incubation condition
T1 sequence (P05177 1-516): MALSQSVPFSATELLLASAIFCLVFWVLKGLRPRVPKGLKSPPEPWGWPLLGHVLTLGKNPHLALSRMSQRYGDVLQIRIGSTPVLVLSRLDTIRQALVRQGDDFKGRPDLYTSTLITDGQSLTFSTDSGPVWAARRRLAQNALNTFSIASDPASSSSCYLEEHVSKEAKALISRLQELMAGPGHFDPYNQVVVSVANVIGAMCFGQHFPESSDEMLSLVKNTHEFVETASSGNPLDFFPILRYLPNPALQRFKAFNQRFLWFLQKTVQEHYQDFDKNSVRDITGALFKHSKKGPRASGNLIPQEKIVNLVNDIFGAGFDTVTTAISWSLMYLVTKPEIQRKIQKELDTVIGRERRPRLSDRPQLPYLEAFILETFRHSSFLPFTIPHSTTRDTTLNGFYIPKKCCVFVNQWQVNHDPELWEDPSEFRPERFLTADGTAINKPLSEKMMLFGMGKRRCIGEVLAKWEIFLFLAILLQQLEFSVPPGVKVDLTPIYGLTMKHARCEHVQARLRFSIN
Summary of the method: as §1

CYP2B6 = target: T2, CYP2B6 (Homo sapiens, UniProt P20813); experiment: Cytochrome P450 inhibition; format: in vitro ADME; details: substrate bupropion; any pre-incubation condition
T2 sequence (P20813 1-491): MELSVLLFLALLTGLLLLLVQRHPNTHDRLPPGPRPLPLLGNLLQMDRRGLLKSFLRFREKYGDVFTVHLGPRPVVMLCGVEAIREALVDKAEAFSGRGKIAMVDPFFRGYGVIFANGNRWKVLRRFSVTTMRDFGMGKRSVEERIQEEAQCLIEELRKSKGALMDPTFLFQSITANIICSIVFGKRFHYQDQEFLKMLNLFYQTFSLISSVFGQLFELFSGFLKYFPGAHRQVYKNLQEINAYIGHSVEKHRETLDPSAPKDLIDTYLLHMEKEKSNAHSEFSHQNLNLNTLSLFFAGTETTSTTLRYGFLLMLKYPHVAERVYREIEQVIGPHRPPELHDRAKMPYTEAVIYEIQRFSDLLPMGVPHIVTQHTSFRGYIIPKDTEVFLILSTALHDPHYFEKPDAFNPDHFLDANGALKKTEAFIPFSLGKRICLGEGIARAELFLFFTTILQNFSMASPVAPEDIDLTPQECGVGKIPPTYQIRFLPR
Summary of the method: as §1

CYP2C8 = target: T3, CYP2C8 (Homo sapiens, UniProt P10632); experiment: Cytochrome P450 inhibition; format: in vitro ADME; details: substrate paclitaxel; any pre-incubation condition
T3 sequence (P10632 1-490): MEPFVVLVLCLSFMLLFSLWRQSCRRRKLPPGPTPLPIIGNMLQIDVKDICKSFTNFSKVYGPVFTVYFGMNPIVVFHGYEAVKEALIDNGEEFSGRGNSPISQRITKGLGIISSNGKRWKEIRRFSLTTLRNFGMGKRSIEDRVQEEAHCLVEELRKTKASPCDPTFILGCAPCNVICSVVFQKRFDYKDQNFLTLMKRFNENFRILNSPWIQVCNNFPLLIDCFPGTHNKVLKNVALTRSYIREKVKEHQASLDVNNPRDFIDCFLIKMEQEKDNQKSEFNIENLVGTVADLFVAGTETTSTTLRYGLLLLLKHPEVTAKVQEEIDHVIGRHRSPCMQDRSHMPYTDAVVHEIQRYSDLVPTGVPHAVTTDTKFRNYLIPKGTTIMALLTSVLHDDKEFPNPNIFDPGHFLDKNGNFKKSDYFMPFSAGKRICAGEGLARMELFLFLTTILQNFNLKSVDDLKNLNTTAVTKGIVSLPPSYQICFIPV
Summary of the method: as §1

CYP2C9 = CYP2C9 (Homo sapiens, UniProt P11712); experiment: Cytochrome P450 inhibition; format: in vitro ADME; details: substrate diclofenac; any pre-incubation condition
Sequence of CYP2C9 (P11712 whole entry): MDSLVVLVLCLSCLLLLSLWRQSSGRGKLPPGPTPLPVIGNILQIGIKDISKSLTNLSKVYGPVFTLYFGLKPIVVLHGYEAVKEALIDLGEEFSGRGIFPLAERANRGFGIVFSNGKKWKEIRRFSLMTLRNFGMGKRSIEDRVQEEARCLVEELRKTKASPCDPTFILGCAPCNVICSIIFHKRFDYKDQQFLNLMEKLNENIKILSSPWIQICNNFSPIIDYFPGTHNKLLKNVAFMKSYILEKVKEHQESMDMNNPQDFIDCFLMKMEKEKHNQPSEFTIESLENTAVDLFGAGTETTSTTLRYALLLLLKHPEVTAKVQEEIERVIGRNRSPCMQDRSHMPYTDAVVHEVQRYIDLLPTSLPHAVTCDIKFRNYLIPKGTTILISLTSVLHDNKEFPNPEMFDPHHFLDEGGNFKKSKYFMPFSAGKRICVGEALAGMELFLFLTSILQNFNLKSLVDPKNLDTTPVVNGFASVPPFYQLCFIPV
Summary of the method: as §1

CYP2D6 = CYP2D6 (Homo sapiens, UniProt P10635); experiment: Cytochrome P450 inhibition; format: in vitro ADME; details: substrate dextromethorphan; any pre-incubation condition
Sequence of CYP2D6 (P10635 whole entry): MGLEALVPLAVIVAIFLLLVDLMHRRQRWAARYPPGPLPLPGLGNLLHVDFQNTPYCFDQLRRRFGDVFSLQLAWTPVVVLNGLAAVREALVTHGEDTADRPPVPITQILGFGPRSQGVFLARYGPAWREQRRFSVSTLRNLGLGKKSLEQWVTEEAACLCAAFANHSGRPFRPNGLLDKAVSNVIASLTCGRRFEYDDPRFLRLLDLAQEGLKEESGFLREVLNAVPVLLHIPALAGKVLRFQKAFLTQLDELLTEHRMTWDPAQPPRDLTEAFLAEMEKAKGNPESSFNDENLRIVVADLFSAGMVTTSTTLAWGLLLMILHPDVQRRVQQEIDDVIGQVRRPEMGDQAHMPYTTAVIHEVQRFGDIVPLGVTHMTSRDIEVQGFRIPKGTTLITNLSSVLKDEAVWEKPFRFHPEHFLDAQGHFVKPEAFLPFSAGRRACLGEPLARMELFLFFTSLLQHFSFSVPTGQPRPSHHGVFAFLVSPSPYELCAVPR
Summary of the method: as §1

P-gp = P-gp (Homo sapiens, UniProt P08183); format: in vitro ADME
Sequence of P-gp (P08183 whole entry): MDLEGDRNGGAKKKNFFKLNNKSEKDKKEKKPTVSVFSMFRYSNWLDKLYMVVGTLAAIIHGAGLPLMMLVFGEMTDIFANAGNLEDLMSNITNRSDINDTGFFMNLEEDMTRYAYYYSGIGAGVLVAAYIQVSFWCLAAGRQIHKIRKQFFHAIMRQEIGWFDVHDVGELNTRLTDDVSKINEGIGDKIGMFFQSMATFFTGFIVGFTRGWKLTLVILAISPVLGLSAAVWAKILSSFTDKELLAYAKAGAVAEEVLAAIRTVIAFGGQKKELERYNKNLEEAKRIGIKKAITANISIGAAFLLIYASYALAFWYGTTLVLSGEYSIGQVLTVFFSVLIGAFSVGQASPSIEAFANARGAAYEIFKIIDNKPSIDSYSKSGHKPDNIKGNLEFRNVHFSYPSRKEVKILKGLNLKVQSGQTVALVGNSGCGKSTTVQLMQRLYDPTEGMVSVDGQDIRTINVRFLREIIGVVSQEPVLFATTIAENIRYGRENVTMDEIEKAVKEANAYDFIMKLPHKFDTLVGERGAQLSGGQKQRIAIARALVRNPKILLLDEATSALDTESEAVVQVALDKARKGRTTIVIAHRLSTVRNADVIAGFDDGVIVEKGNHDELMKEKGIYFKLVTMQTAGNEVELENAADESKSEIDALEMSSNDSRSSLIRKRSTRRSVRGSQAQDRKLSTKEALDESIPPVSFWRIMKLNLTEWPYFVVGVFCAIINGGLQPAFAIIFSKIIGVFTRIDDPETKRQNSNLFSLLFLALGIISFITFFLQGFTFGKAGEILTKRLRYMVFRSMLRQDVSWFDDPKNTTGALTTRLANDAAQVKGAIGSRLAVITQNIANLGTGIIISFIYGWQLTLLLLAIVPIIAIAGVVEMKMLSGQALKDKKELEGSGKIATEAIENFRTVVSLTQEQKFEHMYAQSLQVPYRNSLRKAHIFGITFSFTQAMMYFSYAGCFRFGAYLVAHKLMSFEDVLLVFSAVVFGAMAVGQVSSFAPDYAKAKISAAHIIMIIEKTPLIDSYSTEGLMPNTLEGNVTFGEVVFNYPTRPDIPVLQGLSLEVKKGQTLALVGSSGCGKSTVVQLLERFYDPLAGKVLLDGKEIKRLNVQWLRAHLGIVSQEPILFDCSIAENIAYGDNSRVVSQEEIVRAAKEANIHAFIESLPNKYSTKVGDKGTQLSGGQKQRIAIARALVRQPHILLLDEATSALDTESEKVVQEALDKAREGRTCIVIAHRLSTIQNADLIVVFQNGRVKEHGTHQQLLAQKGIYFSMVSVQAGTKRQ
Summary of the method: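 Bidirectional transport of loperamide was measured in a cell test system without and with a concentration range of the test compound; cyclosporin A was the control inhibitor. Papp = (dQ/dt)/(A×C0). Per replicate, A→B Papp was subtracted from B→A Papp to give net secretory flux. This was expressed as % of mean vehicle-control activity and fitted for IC50. Ki = IC50/(1+[S]×fu/Km), using loperamide Km 36.2.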

[1] = Clinical pharmacokinetics of treosulfan in plasma and urine; format: in vivo, human; details: for AUC / half-life: human, plasma, intravenous; for AUC: 14 g/m^2, AUC; for half-life: 14 g/m^2, apparent half‐life, median
[2] = cited from earlier work
[3] = cited from earlier work; remark: listed apart in the source
[4] = cited from earlier work; remark: listed apart in the source

Sequence of CYP3A4 (P08684 whole entry, canonical isoform): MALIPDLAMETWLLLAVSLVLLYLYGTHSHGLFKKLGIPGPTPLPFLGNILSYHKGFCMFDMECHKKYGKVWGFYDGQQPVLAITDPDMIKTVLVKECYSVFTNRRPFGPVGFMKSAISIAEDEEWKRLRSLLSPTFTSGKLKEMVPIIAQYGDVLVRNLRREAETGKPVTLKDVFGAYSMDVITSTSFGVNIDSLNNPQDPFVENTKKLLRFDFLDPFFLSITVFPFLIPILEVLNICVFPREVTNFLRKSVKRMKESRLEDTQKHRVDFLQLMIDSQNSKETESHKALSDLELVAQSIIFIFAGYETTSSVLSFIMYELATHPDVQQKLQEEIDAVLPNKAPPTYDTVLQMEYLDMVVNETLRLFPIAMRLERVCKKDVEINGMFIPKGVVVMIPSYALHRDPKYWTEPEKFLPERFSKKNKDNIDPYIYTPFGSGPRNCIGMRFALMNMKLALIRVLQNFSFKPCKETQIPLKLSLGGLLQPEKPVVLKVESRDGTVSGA

CS(=O)(=O)OC[C@H](O)[C@@H](O)COS(C)(=O)=O [treosulfan, L‐threitol‐1,4‐bis‐methanesulfonate]
IC50 (CYP3A4): 1870 µM
Ki (CYP3A4): 1210 µM
inhibition of CYP3A4 using testosterone as the substrate (CYP3A4; 40 to 10 000 μM treosulfan, any pre-incubation condition): did not inhibit
IC50 (CYP2C19): 972 µM
Ki (CYP2C19): 778 µM
inhibition of CYP1A2 (CYP1A2): did not inhibit
inhibition of CYP2B6 (CYP2B6): did not inhibit
inhibition of CYP2C8 (CYP2C8): did not inhibit
inhibition of CYP2C9 (CYP2C9): did not inhibit
inhibition of CYP2D6 (CYP2D6): did not inhibit
Ki (P-gp): 1770 µM
IC50 (P-gp; human, in vitro cell test system (cell line not given), probe loperamide): > 1000 µM
AUC ([1]; day −4, patients): 1450 µg·h/mL
AUC ([1]; day −6, patients): 1420 µg·h/mL
half-life ([1]; day −4, patients): 1.93 h
half-life ([1]; day −6, patients): 1.86 h
administered dose excreted in urine ([1]; patients): About 40%
rate at which dose was excreted in urine ([1]; patients, CV% = 31.98%): 130.38 mL/min
Log P O:W [2]: −1.58
B:P (blood‐plasma ratio) [3]: 0.88
GFR fraction, literature [4]: Estimated (literature[20]: 0.41 ± 0.22)
